HSV augment = enhancers of HSV replication in host cells, fold increase, host cell viability. maximum fold increase. HSV replication augmentation in cells. 220,000 compounds, 0.005% hits; in the data active = maximum fold increase above about 1.5; tested in PC3 cells
ABCG2 block = ABCG2 efflux pump inhibitors, primary screen, multiplex with ABCB1, IgMXP3 cells, flow cytometry; 190,000 compounds, 0.1% hits; inhibition, % at 6.6 µM; JC-1 efflux; Broad substrate specificity ATP-binding cassette transporter ABCG2 (Homo sapiens), Q9UNQ0; AID 1325, 2008;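 active = inhibition above 80%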;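 note: 0% = DMSO and 100% = nicardipine control wells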
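Test system: IgMXP3 (ABCG2) plus far-red-tagged CCRF-Adr (ABCB1) cells / Amount: 3 million cells/mL in well / Reagent: JC-1 transporter substrate / Timing: 10 min compound exposure, 25 °C / Signal: flow cytometry, 530 nm JC-1 signal / Read-out: percent efflux inhibition, scaled nicardipine 100% to DMSO 0% / Benchmarks: nicardipine as high control, DMSO as low control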
ABCB1 block = ABCB1 efflux pump inhibitors, primary screen, cell-based, multiplex, flow cytometry, ABCG2 counter-screen; CCRF-Adr cells, JC-1 efflux; AID 1326, 2008; 190,000 compounds, 0.067% hits; inhibition, % at 6.6 µM; in the data active = inhibition above about 40%;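 note: 0% = vehicle and 100% = reference inhibitor; higher value means more JC-1 retained so stronger ABCB1 efflux block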
ABCB6 inh MLPCN = ABCB6 transporter inhibitors, primary screen, K562-ABCB6 cells, flow cytometry, MLPCN library; ATP-binding cassette sub-family B member 6 (Homo sapiens), Q9NP58; 360,000 compounds, 0.19% hits; K562-ABCB6 porphyrin accumulation, 1 h; hits give low values; AID 602162, 2011; fluorescence ratio to DMSO, % at 10 µM;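 active = fluorescence ratio to DMSO below 75%, the collection mean minus 3 SD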;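 note: signal is porphyrin accumulated inside mitochondria; 100% equals median channel fluorescence of DMSO control wells; lower ratio means ABCB6 inhibition with less porphyrin fluorescence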
p97 inhibitor = inhibitors of human p97 ATPase, primary screen, biochemical. Transitional endoplasmic reticulum ATPase (Homo sapiens), P55072. inhibition, % at 8 µM. recombinant p97 ATPase, Kinase-Glo ATP luminescence, 3 h. AID 1481, 2009. 220,000 compounds, 0.42% hits; in the data active = inhibition above about 15%;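 note: 0% = DMSO vehicle and 100% = wells lacking enzyme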
Rad51 HR inh = human RAD51 strand exchange inhibitors, primary screen, biochemical, fluorescence. DNA repair protein RAD51 homolog 1 (Homo sapiens), Q06609. hRad51 DNA strand exchange, fluorescence dequenching. inhibition, % at 10 µM. 200,000 compounds, 0.085% hits. AID 1385, 2008;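 active = inhibition above 40% at the single screening dose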;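 note: 0% = DMSO control wells and 100% = blanks with heterologous ssDNA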
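Material: Human Rad51 nucleoprotein filaments preassembled on unlabelled ssDNA | Also added: Labelled 47-mer dsDNA for strand exchange | Dosing: Single dose, 10 µM final compound | Schedule: 30-min compound preincubation and 15-min exchange, both room temperature | Technique: Fluorescence dequenching at 485/520 nm | Measure: Percent inhibition relative to plate controls and blanks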
ABCB6 inh CP1 = ABCB6 transporter inhibitors, confirmation, K562-ABCB6 cells, flow cytometry, cherry pick 1; shares compounds with ABCB6 inh MLPCN; K562-ABCB6 porphyrin accumulation, 1 h; hits give low values; ratio response (% of DMSO), % at 10 µM; 700 tested, under 10 active;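 active = repeat-averaged ratio response below 75% of DMSO, the collection mean minus 3 SD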;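 note: median porphyrin fluorescence at 575 nm with 488 nm excitation from mitochondria; lower ratio means less porphyrin signal so ABCB6 inhibition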
Starred values were filed as active, the others as inactive; i = inactive; · = no result shown. Shown are actives, neighbours in structure and some others; about 0.55% of the full set was active somewhere.

SMILES	HSV augment	ABCG2 block	ABCB1 block	ABCB6 inh MLPCN	p97 inhibitor	Rad51 HR inh	ABCB6 inh CP1
Cc1ccc(SCc2c(C#N)c3ccccc3n2C)cc1	i	0.0	0.0	92.0	-6.4	4.8	·
CC(O)C(NS(=O)(=O)c1ccc(Cl)cc1)C(=O)OCCOc1ccc(F)cc1 (centres undefined)	·	·	·	93.0	·	·	·
NNC(=O)CNC(c1ccccc1)c1cc(Br)ccc1NC(=O)c1ccc(Br)cc1 (centres undefined)	i	16.5	4.4	99.0	9.8	-74.0	·
CCOC(=O)C1=CCN(S(=O)(=O)c2ccc(Br)cc2)C1c1ccccc1 (centres undefined)	·	·	·	88.0	·	·	·
Cc1ccc(C(=O)Nc2cccnc2)cc1C	·	·	·	97.0	·	·	·
CN(C)c1ccc(-c2ccnc3c2CC(C)(C(=O)Nc2ccc(F)c(Cl)c2)O3)cc1 (centres undefined)	·	·	·	96.0	·	·	101.0
CCOC(=O)C1(C(=O)OCC)CCN(S(=O)(=O)c2ccccc2)CC1	·	·	·	101.0	·	·	99.0
COc1ccc(S(=O)(=O)NC(=O)C2(C)CCN2C(=O)Cc2cccc3ccccc23)cc1 (centres undefined)	·	·	·	104.0	·	·	99.0
CCCC(C(=O)NC1CCCC1)N(Cc1ccccc1)C(=O)c1snc(C(N)=O)c1N (centres undefined)	·	·	·	67.0*	·	·	103.0
O=C(Nc1ccc(Cl)cc1)C1CC2CCCC(C1)C2=O (centres undefined)	i	0.4	0.0	90.0	-4.0	-10.6	·
CC1(C(=O)NS(=O)(=O)c2ccc(C#N)cc2)CCN1C(=O)Cc1ccc(-c2ccccc2)cc1 (centres undefined)	·	·	·	95.0	·	·	98.0
COc1ccc(S(=O)(=O)Nc2ccc(O)c(Sc3ncn[nH]3)c2)cc1	i	-0.9	-0.2	147.0	-2.7	-4.1	·
COc1ccccc1CN(C)C(=O)C(c1ccccc1)c1ccccc1	·	·	·	73.0*	·	·	100.0
Nc1ccn([C@@H]2O[C@H](CNCc3ccc(C#CCCO)cc3)[C@@H](O)[C@H]2O)c(=O)n1	·	·	·	96.0	·	·	·
CCOC(=O)C1CCN(S(=O)(=O)c2ccc(OCC(=O)OC)cc2)CC1	i	10.6	0.7	99.0	-8.2	-4.2	100.0
O=C(CN1c2cccc3cccc(c23)S1(=O)=O)NCc1ccccc1Cl	·	·	·	74.0*	·	·	103.0
CCc1nc2ccc(C(=O)Nc3cccc(OC)c3)cn2c1N(CC)Cc1cccc(Br)c1	·	·	·	95.0	·	·	·
C[C@H]1CN([C@@H](C)CO)C(=O)CCCn2nncc2CO[C@H]1CN(C)C(=O)c1ccccc1	·	·	·	98.0	·	·	·
Cc1ccc2nc(CSc3nnc(Cc4cccs4)n3C3CCCCC3)cc(=O)n2c1	i	12.9	3.1	66.0*	1.5	2.6	102.0
CCN(CC)CCNc1nc2c(c(=O)n(C)c(=O)n2C)n1C/C=C(/C)Cl	i	1.1	0.2	73.0*	3.5	2.9	100.0
O=C(CCN1C(=O)C2C3CC(C(Br)C3Br)C2C1=O)OCC(=O)c1ccccc1 (centres undefined)	i	1.5	0.4	71.0*	-1.1	·	99.0
CCCC(C(=O)NC1CCCC1)N(CCN(CC)CC)C(=O)c1snc(C(N)=O)c1N (centres undefined)	·	·	·	97.0	·	·	·
CC1(C(=O)NS(=O)(=O)c2ccc(C#N)cc2)CCN1C(=O)Cc1cccc2ccccc12 (centres undefined)	·	·	·	65.0*	·	·	99.0
Cc1cccc(Cc2c(C)nc3c(C(=O)NCc4ccco4)cnn3c2C)c1	i	0.6	0.2	88.0	-3.1	·	101.0
N#CCCS(=O)(=O)c1ccc(N)cc1	i	5.0	0.1	99.0	-0.4	·	·
CCc1cc(=O)oc2c(C)c(OCC(=O)N3CCCc4ccccc43)ccc12	i	9.8	4.2	74.0*	-1.5	-6.6	99.0
O=C(CSc1nc2c(sc3ccccc32)c(=O)n1CCCN1CCCC1)NCc1ccccc1	i	1.1	0.2	108.0	1.3	7.1	·

Source: PubChem
